This note sets out measurements from ChEMBL document CHEMBL5620388, “Quinolone analogues of benzothiazinone: Synthesis, antitubercular structure-activity relationship and ADME profiling” (Eur J Med Chem, 2023).

Format in all cases: functional
The subject of assay [1] is Mycobacterium tuberculosis. Kind of assay: Antitubercular activity against Mycobacterium tuberculosis harboring DprE1 p116S mutant assessed as reduction in bacterial growth incubated for 14 days. The note with it: time 14 day. A digest of the protocol:
(§1)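 Strains were H37Rv, the fluoroquinolone-resistant GyrA G88C mutant, and the dprE1 P116S and C387S mutants. All were cultured in standard Middlebrook 7H9 with ADC supplement.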

For assay [2], the system named is Mycobacterium tuberculosis. As to the kind of experiment: Antitubercular activity against Mycobacterium tuberculosis harboring DprE1 C387S mutant assessed as reduction in bacterial growth incubated for 14 days. The note with it: time 14 day. A digest of the protocol: as §1
The subject of assay [3] is Mycobacterium tuberculosis. As to the kind of experiment: Antitubercular activity against moxifloxacin-resistant Mycobacterium tuberculosis assessed as reduction in bacterial growth incubated for 14 days. Particulars: 336 h, time 14 day. A digest of the protocol: as §1

≈ marks a conversion by molar mass, not a printed value.

As to `O=C(NCCc1ccc(F)cc1)c1c[nH]c2c([N+](=O)[O-])cc(C(F)(F)F)cc2c1=O`, the MIC90 (usually the lowest concentration that inhibits either 90% of growth or 90% of the strains tested, depending on the study) in assay [1] is 1 µM (≈ 0.423 µg/mL); in assay [2], >62 µM; in assay [3] it was 1.9 µM (≈ 0.804 µg/mL).
The matching figures for `O=C(NCCc1ccc(Cl)cc1)c1c[nH]c2c([N+](=O)[O-])cc(C(F)(F)F)cc2c1=O`: 17 µM (≈ 7.48 µg/mL), 44.8 µM (≈ 19.7 µg/mL) and 1.9 µM (≈ 0.836 µg/mL).
The matching figures for `O=C(NCCc1ccc(C(F)(F)F)cc1)c1c[nH]c2c([N+](=O)[O-])cc(C(F)(F)F)cc2c1=O`: 0.5 µM (≈ 0.237 µg/mL), 54.2 µM (≈ 25.7 µg/mL) and 0.9 µM (≈ 0.426 µg/mL).
The matching figures for `COc1c(N2C[C@@H]3CCCN[C@@H]3C2)c(F)cc2c(=O)c(C(=O)O)cn(C3CC3)c12` [MOXIFLOXACIN]: 0.1 µM (≈ 0.0401 µg/mL), 0.05 µM (≈ 0.0201 µg/mL) and 6.3 µM (≈ 2.53 µg/mL).
On to `NNC(=O)c1ccncc1` [ISONIAZID], for which the MIC90 is 2 µM (≈ 0.274 µg/mL) in assay [1], 3.3 µM (≈ 0.453 µg/mL) in assay [2] and 3.6 µM (≈ 0.494 µg/mL) in assay [3].
